IDH1 mut inh: IDH1 R132H (human) inhibition | O75874 | IDH1 R132H reductase, diaphorase/resazurin fluorescence, 60 min | inhibition, % at 10 µM | 70,000 compounds, 0.18% hits | AID 624101; in the data active = inhibition above about 34%; inconclusive = no clear call, values can overlap the other calls; inactive = below about 11%
Target sequence (O75874 whole entry R132H): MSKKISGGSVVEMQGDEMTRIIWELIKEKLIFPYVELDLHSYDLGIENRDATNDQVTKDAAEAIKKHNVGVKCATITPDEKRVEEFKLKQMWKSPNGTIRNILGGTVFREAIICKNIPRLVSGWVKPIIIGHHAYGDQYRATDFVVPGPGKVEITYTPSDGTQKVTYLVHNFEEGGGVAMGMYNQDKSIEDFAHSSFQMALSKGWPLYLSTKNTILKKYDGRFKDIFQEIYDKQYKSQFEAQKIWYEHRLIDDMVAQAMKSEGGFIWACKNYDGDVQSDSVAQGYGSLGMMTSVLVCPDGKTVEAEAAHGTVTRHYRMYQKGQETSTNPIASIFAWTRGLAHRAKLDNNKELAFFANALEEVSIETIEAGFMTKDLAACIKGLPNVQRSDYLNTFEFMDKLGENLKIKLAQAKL
GASC1 inh: blocks human GASC-1 (KDM4C) demethylase activity; Q9H3R0; GST-KDM4C 2-372, H3K9me3 peptide, LANCE TR-FRET; inhibition, % at 12.5 µM; 96,000 compounds, 0.15% hits; AID 720574;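 active = mean replicate inhibition above about 25%, with at least 55% of replicates also reaching it, limit read from the data, passing the limit was not always enough; inconclusive = only one of those two conditions met; inactive = neither condition met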
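Material: N-terminal GST-fused human GASC-1 (KDM4C) fragment, residues 2-372. Input: 10 nM enzyme. Incubation: enzyme reaction 30 min, then detection 60 min, both room temperature. Doses: one test concentration per compound. Read-out basis: inhibition from TR-FRET ratio decrease. Detection: LANCE TR-FRET, excitation 340 nm, emissions 618 and 671 nm.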
Hits are given with their value; i = inactive; ? = inconclusive; nt = no result shown. The entries come from a sample that favours hits as a whole.

SMILES	IDH1 mut inh	GASC1 inh
C[C@H](CO)N1C[C@H](C)[C@H](CN(C)C(=O)NC2CCCCC2)Oc2ncc(Br)cc2C1=O	35.2	i
O=C(CN1CCOCC1)N[C@H]1CC[C@@H](CCNC(=O)Nc2cc(F)ccc2F)O[C@@H]1CO	i	i
CC(C)CC#Cc1ccc2c(c1)O[C@@H](CN(C)C(=O)c1cccnc1)[C@@H](C)CN([C@@H](C)CO)S2(=O)=O	38.6	47.1
COc1ccc(C#Cc2cnc3c(c2)C(=O)N([C@H](C)CO)C[C@@H](C)[C@@H](CN(C)C)O3)cc1	i	i
COc1cc(OC)c(C2=NOC(C(=O)Nc3sc4c(c3C#N)CCC4)C2)cc1Cl (stereo unspecified)	i	nt
C[C@H](O)C#Cc1ccc2c(c1)O[C@H](CN(C)Cc1cncnc1)[C@@H](C)CN([C@@H](C)CO)S2(=O)=O	i	i
CCC(=O)N(C)C[C@@H]1Oc2cc(C#Cc3ccccc3)ccc2S(=O)(=O)N([C@@H](C)CO)C[C@@H]1C	i	33.9
Cc1ccccc1S(=O)(=O)NCC[C@H]1CC[C@H](NC(=O)C2CCCCC2)[C@H](CO)O1	88	82
COc1ccc(C#Cc2cnc3c(c2)C(=O)N([C@H](C)CO)C[C@H](C)[C@H](CN(C)C)O3)cc1OC	i	28.9
O=C(C[C@H]1CC[C@@H]2[C@H](COC[C@@H](O)CN2S(=O)(=O)c2ccccc2Cl)O1)NCc1ccccc1Cl	nt	i
C[C@@H]1CN([C@@H](C)CO)C(=O)c2c(c3ccccc3n2C)-c2ccccc2CO[C@@H]1CN(C)Cc1ccncc1	47.4	i
Cc1ccc(S(=O)(=O)NN2C(=O)S/C(=C/c3ccccc3)C2=S)cc1	i	nt
Cc1ccc(C(=O)C2C(=O)C(=O)N(Cc3cccnc3)C2c2cccc(Oc3ccccc3)c2)o1 (stereo unspecified)	i	nt
COc1ccc(C#Cc2cnc3c(c2)C(=O)N([C@@H](C)CO)C[C@H](C)[C@H](CN(C)C)O3)cc1	i	28.2
CCc1ccc(OCC(=O)Nc2sc3c(c2C(=O)OC)CCC3)c(Br)c1	i	nt
Cc1ccc(NC(=O)CSc2nc3ccccc3s2)cc1C	i	nt
COCC#Cc1ccc2c(c1)O[C@H](CN(C)Cc1cccnc1)[C@@H](C)CN([C@@H](C)CO)S2(=O)=O	i	i
COc1ccc(OC)c(N(CC(=O)Nc2ccc(I)cc2C)S(C)(=O)=O)c1	i	nt
COc1ccc(-c2ccc3c(c2)O[C@H](CN(C)C(=O)c2ccccc2F)[C@H](C)CN([C@H](C)CO)S3(=O)=O)cc1	?	45
Cc1cc(C(F)(F)F)nn1CCCNC(=O)c1cc(-c2cccnc2)nc2ccc(Cl)cc12	i	nt
COc1cccc(-c2cc(=O)c3cc(OC)ccc3o2)c1	i	nt
CN1C(=O)c2cc(NC(=O)C3CC3)ccc2OC[C@@H]2O[C@@H](CC(=O)O)CC[C@@H]21	nt	i
CC(NC(=O)c1ccccc1NC(=O)c1ccccc1)C(=O)Nc1ccc2ccccc2c1 (stereo unspecified)	i	nt
CC(C)CC#Cc1ccc([C@H]2[C@@H](CO)N3CCCCN(S(=O)(=O)c4ccc(F)cc4)C[C@H]23)cc1	nt	26.1
COc1ccccc1S(=O)(=O)N[C@H]1CC[C@H](CCNC(=O)C2CCCCC2)O[C@@H]1CO	i	i
SMILES	IDH1 mut inh	GASC1 inh
CCCNC(=O)Nc1ccc2c(c1)OC[C@@H](C)N(C(=O)C1CCOCC1)C[C@H](C)[C@@H](OC)CN(C)C2=O	i	i
O=C(N[C@H]1CC[C@H](CCNS(=O)(=O)Cc2ccccc2)O[C@H]1CO)c1ccc2c(c1)OCO2	i	35.3
COc1ccc(NS(=O)(=O)c2ccccc2)cc1CN1C(=O)c2ccccc2C1=O	i	nt
CCC(C)[C@@H](CO[C@@H](Cc1ccccc1)C(=O)N[C@@H](CCS(C)(=O)=O)C(=O)OC(C)C)NC[C@@H](N)CS (stereo partly specified)	60	nt
COCc1cn(CC[C@@H]2CC[C@@H](NC(=O)Nc3ccc(OC)cc3)[C@H](CO)O2)nn1	i	i
O=C1c2ccccc2C(=O)N1CCSc1nnnn1-c1ccccc1	i	nt
COc1ccc(NC(=O)N(C)C[C@@H]2Oc3ccc(NC(=O)Nc4ccccc4)cc3CC(=O)N([C@@H](C)CO)C[C@H]2C)cc1	58.6	i
CCNC(=O)[C@@H]1[C@@H](CO)[C@@H]2Cn3c(ccc(-c4cccnc4)c3=O)[C@@H]2N1Cc1ccccc1	nt	i
C[C@@H]1CN([C@@H](C)CO)S(=O)(=O)c2ccc(C3=CCCCC3)cc2O[C@H]1CN(C)C(=O)Cc1ccncc1	57.7	i
CCCC#Cc1ccc2c(c1)O[C@@H](CN(C)Cc1cccnc1)[C@@H](C)CN([C@@H](C)CO)S2(=O)=O	52.5	i
Cc1noc(C)c1NC(=O)N(C)C[C@H]1Oc2cc(C#CCN(C)C)ccc2S(=O)(=O)N([C@H](C)CO)C[C@@H]1C	i	i
CC(=O)N(C)C[C@H]1Oc2ncc(-c3ccc(C#N)cc3)cc2C(=O)N([C@H](C)CO)C[C@@H]1C	i	32.0
Cc1cc(N)n(-c2ccc(Oc3ccccc3)cc2S(=O)(=O)O)n1	i	nt
CN(C)c1ccc2c(c1)[C@@H]1C[C@@H](CC(=O)N3CCOCC3)O[C@@H](CO)[C@@H]1O2	i	43.8
O=C(CSc1nccc(=O)[nH]1)Nc1cccc(I)c1	i	nt
COCC(=O)N(C)C[C@H]1Oc2ncc(C#CC3(O)CCCC3)cc2C(=O)N([C@@H](C)CO)C[C@H]1C	i	31
CN1c2ccc(C#Cc3cccnc3)cc2[C@@H]2[C@@H](CCN2C(=O)C2CC2)[C@H]1CO	nt	i
C/C=C/c1ccc2c(c1)O[C@@H](CN(C)C(=O)Cc1cccnc1)[C@H](C)CN([C@@H](C)CO)S2(=O)=O	45.8	i
COc1ccc(-c2cnc3c(c2)C(=O)N([C@@H](C)CO)C[C@H](C)[C@@H](CN(C)C(=O)Cc2ccncc2)O3)cc1	40.6	i
O=C(C[C@H]1C[C@H]2c3cc(NC(=O)Nc4ccc(F)cc4)ccc3O[C@H]2[C@H](CO)O1)NC1CCCCC1	i	i
CCCCN1C(=O)C(O)(CC(=O)c2ccco2)c2ccccc21 (stereo unspecified)	i	nt
CC(=O)Nc1ccc(NC(=O)CN(c2ccc(Br)c(C)c2)S(C)(=O)=O)cc1	i	nt
CO[C@@H]1CN(C)C(=O)c2cc(NC(=O)c3ccccc3)ccc2OC[C@H](C)N(C(C)=O)C[C@H]1C	i	i
C/C=C/c1ccc2c(c1)O[C@@H](CN(C)C(=O)Cc1cccnc1)[C@H](C)CN([C@H](C)CO)S2(=O)=O	i	i
C/C=C/c1ccc2c(c1)O[C@@H](CN(C)Cc1ccncc1)[C@@H](C)CN([C@@H](C)CO)S2(=O)=O	i	i
SMILES	IDH1 mut inh	GASC1 inh
COc1ccc(-c2ccc3c(c2)O[C@H](CN(C)C(=O)c2ccccc2F)[C@H](C)CN([C@@H](C)CO)S3(=O)=O)cc1	i	i
O=C(CN1CCOCC1)NCC[C@@H]1CC[C@H](NC(=O)Nc2ccc(F)cc2)[C@H](CO)O1	i	i
COc1ccc(C(=O)CSc2nnc(-c3ccc(Cl)cc3)n2-c2ccc(OC)cc2)cc1	i	nt
O=C(O)CCC(=O)Nc1ccc(NC(=O)c2ccccc2)c(Cl)c1	i	nt
O=C(CN1CCOCC1)N[C@@H]1CC[C@H](CCNC(=O)Nc2cc(F)ccc2F)O[C@H]1CO	i	31
C/C=C/c1ccc2c(c1)O[C@H](CN(C)Cc1ccncc1)[C@@H](C)CN([C@H](C)CO)S2(=O)=O	42.5	i
Cc1ccc(N(C(C)C(=O)Nc2c(C)cc(C)cc2C)S(C)(=O)=O)cc1 (stereo unspecified)	i	nt

Bioassay records deposited in PubChem by Broad Institute.
